Calls of active or inactive are those of the source. The rule behind the calls is not given here.
Tests used:
Format in all cases: nucleic-acid assay
[1] = system: Nucleic Acid; assay: Binding affinity to 3'-r(CUUCCAGUUACAUAGAGA)-5' RNA assessed as change in melting temperature by spectrophotometry
[2] = system: Nucleic Acid; assay: Binding affinity to 3'-r(CUUCCAGUUGCAUAGAGA)-5' RNA assessed as change in melting temperature by spectrophotometry
[3] = system: Nucleic Acid; assay: Binding affinity to 3'-r(CUUCCAGUUCCAUAGAGA)-5' RNA assessed as change in melting temperature by spectrophotometry
[4] = system: Nucleic Acid; assay: Binding affinity to 3'-r(CUUCCAGUUUCAUAGAGA)-5' RNA assessed as change in melting temperature by spectrophotometry
[5] = system: Nucleic Acid; assay: Binding affinity to 3'-r(CUUCCAGUUACAUAGAGA)-5' RNA assessed as fluorescence quenching by spectrophotometry
[6] = system: Nucleic Acid; assay: Binding affinity to 3'-r(CUUCCAGUUGCAUAGAGA)-5' RNA assessed as fluorescence quenching by spectrophotometry
[7] = system: Nucleic Acid; assay: Binding affinity to 3'-r(CUUCCAGUUCCAUAGAGA)-5' RNA assessed as fluorescence quenching by spectrophotometry
[8] = system: Nucleic Acid; assay: Binding affinity to 3'-r(CUUCCAGUUUCAUAGAGA)-5' RNA assessed as fluorescence quenching by spectrophotometry
[9] = system: Nucleic Acid; assay: Binding affinity to 3'-r(CUUCCAGUUACAUAGAGA)-5' RNA assessed as fluorescence quenching measured post UV-irradiation by visual analysis
How it was run: (§1)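 Solutions of the N-containing probe/RNA target duplex in Tm buffer were irradiated with a handheld UV lamp at 254, 302 or 365 nm. The emitted colour was judged by eye from photographs.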

[10] = system: Nucleic Acid; assay: Binding affinity to 3'-r(CUUCCAGUUUCAUAGAGA)-5' RNA assessed as fluorescence quenching measured post UV-irradiation by visual analysis; how it was run: as §1

With `Cc1cn([C@H]2C[C@H](OP(=O)(O)OC[C@H]3O[C@@H](n4ccc(N)nc4=O)C[C@@H]3OP(=O)(O)OC[C@H]3O[C@@H](n4cnc5c(N)ncnc54)C[C@@H]3OP(=O)(O)OC[C@H]3O[C@@H](n4cnc5c(N)ncnc54)C[C@@H]3OP(=O)(O)OC[C@H]3O[C@@H](n4cc(C)c(=O)[nH]c4=O)C[C@@H]3OP(=O)(O)OC[C@H](Cn3cnc4cc5c(N)nc(N)nc5nc43)OP(=O)(O)OC[C@H]3O[C@@H](n4cnc5c(=O)[nH]c(N)nc54)C[C@@H]3OP(=O)(O)CC[C@H]3O[C@@H](n4cc(C)c(=O)[nH]c4=O)C[C@@H]3OP(=O)(O)OC[C@H]3O[C@@H](n4cnc5c(N)ncnc54)C[C@@H]3OP(=O)(O)OC[C@H]3O[C@@H](n4cc(C)c(=O)[nH]c4=O)C[C@@H]3OP(=O)(O)OC[C@H]3O[C@@H](n4ccc(N)nc4=O)C[C@@H]3OP(=O)(O)OC[C@H]3O[C@@H](n4cc(C)c(=O)[nH]c4=O)C[C@@H]3OP(=O)(O)OC[C@H]3O[C@@H](n4ccc(N)nc4=O)C[C@@H]3OP(=O)(O)OC[C@H]3O[C@@H](n4cc(C)c(=O)[nH]c4=O)C[C@@H]3O)[C@@H](COP(=O)(O)O[C@H]3C[C@H](n4cnc5c(=O)[nH]c(N)nc54)O[C@@H]3COP(=O)(O)O[C@H]3C[C@H](n4cnc5c(=O)[nH]c(N)nc54)O[C@@H]3COP(=O)(O)O[C@H]3C[C@H](n4cnc5c(N)ncnc54)O[C@@H]3COP(=O)(O)O[C@H]3C[C@H](n4cnc5c(N)ncnc54)O[C@@H]3COP(=O)(O)O[C@H]3C[C@H](n4cnc5c(=O)[nH]c(N)nc54)O[C@@H]3CO)O2)c(=O)nc1N` as the compound, how does the Activity [1] read?
The Activity was “inactive”.

And the ΔTm [2]?
Its ΔTm is -0.9 °C.

And the ΔTm [3]?
Its ΔTm is -0.8 °C.

What about the ΔTm [4] of the same compound?
The ΔTm was 1 °C.

And the Activity [5]?
Its Activity is “inactive”.

What about the Activity [6] of the same compound?
The Activity was “Active”.

And the Activity [7]?
Its Activity is “Active”.

And the Activity [8]?
Its Activity is “Active”.

And the Activity [9]?
The Activity was “inactive”.

What about the Activity [10] of the same compound?
Its Activity is “Active”.

— ChEMBL document CHEMBL1944514, “Fluorescence detection of single nucleotide polymorphisms using nucleic acid probe containing tricyclic base-linked acyclonucleoside” (Bioorg Med Chem Lett, 2012)
